Here are results for ten molecules from ChEMBL document CHEMBL1799964, “Synthesis of novel vitamin K2 analogues with modification at the ω-terminal position and their biological evaluation as potent steroid and xenobiotic receptor (SXR) agonists” (J Med Chem, 2011).

Data set [1] addresses T1, Nuclear receptor subfamily 1 group I member 2 (Homo sapiens, UniProt O75469).
T1 sequence (O75469 whole entry): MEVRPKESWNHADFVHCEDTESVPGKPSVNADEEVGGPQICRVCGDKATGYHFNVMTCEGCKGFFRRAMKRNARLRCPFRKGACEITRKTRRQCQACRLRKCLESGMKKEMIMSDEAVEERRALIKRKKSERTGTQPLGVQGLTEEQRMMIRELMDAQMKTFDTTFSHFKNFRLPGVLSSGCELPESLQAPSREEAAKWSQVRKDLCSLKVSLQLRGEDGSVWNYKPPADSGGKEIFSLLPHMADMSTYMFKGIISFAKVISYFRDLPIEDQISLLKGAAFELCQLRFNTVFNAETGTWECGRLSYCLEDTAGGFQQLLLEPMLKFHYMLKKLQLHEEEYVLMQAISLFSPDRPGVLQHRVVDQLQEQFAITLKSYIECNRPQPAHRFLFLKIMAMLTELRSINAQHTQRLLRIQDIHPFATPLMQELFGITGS
The experiment in a line: Binding affinity to human SXR transfected in human HepG2 cells coexpressing GAL4 assessed as transcriptional activation at 5 X 10^-6 M after 48 hrs by luciferase reporter gene assay. The class given is cell-based. Conditions: hepg2, 48 h, 5 µM; call rule not given here. An outline of the steps:
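HepG2 cells (2 x 10⁵/well) transfected by Lipofectamine with pM-SXR (0.1 μg), pGVP2-GAL2 luciferase reporter (1.0 μg) and pRL-CMV (0.05 μg). Mean ± SD of three independent experiments; Student's t test.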

The target in data set [2] is T1, Nuclear receptor subfamily 1 group I member 2. Kind of data set: Agonist activity at human SXR transfected in human HepG2 cells coexpressing GAL4 assessed as activation of receptor-mediated CYP3A4 gene transcription at 1 X 10^-6 M after 48 hrs by luciferase reporter gene assay. The note with it: hepg2, 48 h, 1 µM.
The subject of the next data set is Homo sapiens. The experiment in a line: Drug level in osteoporotic patient at 45 […] administered daily. Format: ADME, organism-based. Conditions: in vivo, read-out: Drug uptake.

As to `CC(C)=CCC1=C(C)C(=O)c2ccccc2C1=O`, the outcome in data set [1] and in data set [2] was Active. As for `CC(C)=CCC/C(C)=C/CC1=C(C)C(=O)c2ccccc2C1=O` [MENAQUINONE-2], the result in data set [1] was Active.

With `CO[C@H]1/C=C/O[C@@]2(C)Oc3c(C)c(O)c4c(O)c(c(/C=N/N5CCN(C)CC5)c(O)c4c3C2=O)NC(=O)/C(C)=C\C=C\[C@H](C)[C@H](O)[C@@H](C)[C@@H](O)[C@@H](C)[C@H](OC(C)=O)[C@@H]1C` [RIFAMPIN], the result in data set [1] was Active.

Take `CC1=C(C/C=C(\C)CC/C=C(\C)CC/C=C(\C)Cc2ccccc2)C(=O)c2ccccc2C1=O`: the outcome in data set [1] and in data set [2] was Active.

With `CC(C)=CCC/C(C)=C/CC/C(C)=C/CC/C(C)=C/CC1=C(C)C(=O)c2ccccc2C1=O` [MENATETRENONE], the outcome in data set [1] and in data set [2] was Active. Besides, the concentration in the data set on Homo sapiens is 1000 nM.

Regarding `CC(C)=CCC/C(C)=C/CC/C(C)=C/CC1=C(C)C(=O)c2ccccc2C1=O`, the result in data set [1] and in data set [2] was Active. For the molecule `CC1=C(C/C=C(\C)CC/C=C(\C)CC/C=C(\C)CO)C(=O)c2ccccc2C1=O`, the Activity result is listed as “Not Active” in data set [1] and “Active” in data set [2]. Regarding `CC1=C(C/C=C(\C)CC/C=C(\C)CO)C(=O)c2ccccc2C1=O`, the values for the Activity entry in data set [1] and in data set [2] were “Not Active” and “Active”, respectively. For `CC1=C(C/C=C(\C)CC/C=C(\C)Cc2ccccc2)C(=O)c2ccccc2C1=O`, in that order: “Active” and “Active”.

In the case of `CC1=C(C/C=C(\C)CC/C=C(\C)CC/C=C(\C)CC/C=C(\C)CO)C(=O)c2ccccc2C1=O`, the Activity entry in data set [1] is given as “Not Active”; in data set [2] it was “Active”.
